CHRM4 agonist – human M4 muscarinic receptor agonists, primary screen, CHO-K1 cells, Fluo-8 calcium fluorescence. Muscarinic acetylcholine receptor M4 (Homo sapiens), P08173. CHO-K1 hM4/Gqi5; vehicle 0%, full acetylcholine response 100%. activation, % at 3 µM. 360,000 tested, 0.14% active. AID 624127, 2012;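 active = activation above the run mean over all test wells plus 3 SD, cut at about 32% in these data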;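 note: peak over basal fluorescence ratio per well then scaled between controls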
Target sequence (P08173 whole entry, looked up): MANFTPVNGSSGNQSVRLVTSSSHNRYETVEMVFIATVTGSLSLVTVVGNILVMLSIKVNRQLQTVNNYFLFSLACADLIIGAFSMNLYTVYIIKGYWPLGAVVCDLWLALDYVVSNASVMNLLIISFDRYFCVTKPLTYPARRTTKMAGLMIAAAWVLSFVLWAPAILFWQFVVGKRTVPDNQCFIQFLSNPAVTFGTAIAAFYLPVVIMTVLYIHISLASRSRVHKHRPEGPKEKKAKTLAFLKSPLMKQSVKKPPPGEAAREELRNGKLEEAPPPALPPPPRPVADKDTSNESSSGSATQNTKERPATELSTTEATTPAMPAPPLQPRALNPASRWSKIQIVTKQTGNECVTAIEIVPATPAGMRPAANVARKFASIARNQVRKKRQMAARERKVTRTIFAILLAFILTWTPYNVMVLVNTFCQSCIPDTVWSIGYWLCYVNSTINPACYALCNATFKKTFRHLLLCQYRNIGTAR
CHRM5 agonist – human M5 muscarinic receptor agonists, primary screen, CHO-K1 cells, Fluo-8 calcium fluorescence. Muscarinic acetylcholine receptor M5 (Homo sapiens), P08912. CHO-K1 hM5 cells; 0% DMSO wells, 100% maximal acetylcholine response. activation, % at 3 µM. 360,000 tested, 0.19% active;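 active = activation above the run's mean over test compounds plus 3 SD, cut at about 23% in these data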;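 note: signal is peak over basal fluorescence ratio across the kinetic read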
CHRM5 antagonist – human M5 muscarinic receptor antagonists, primary screen, CHO cells, Fluo-8 calcium fluorescence; Muscarinic acetylcholine receptor M5 (Homo sapiens), P08912; CHO-hM5 cells, ACh EC80; inhibition, % at 3 µM; 360,000 tested, 0.59% active;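 active = inhibition above a per-plate cutoff, the mean of that plate's test compounds plus 3 SD, cut at about 27% in these data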
CHRM4 PAM – human M4 muscarinic receptor positive allosteric modulators, primary screen, CHO-K1 cells, Fluo-8 calcium fluorescence; 360,000 tested, 0.4% active; activation, % at 3 µM; AID 624126, 2012; Muscarinic acetylcholine receptor M4 (Homo sapiens), P08173; CHO-K1 hM4/Gqi5, ACh EC20; 0% = ACh EC20, 100% = maximal ACh;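 active = activation above its plate's cutoff, the mean activation of sample wells plus 3 SD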
CHRM4 antagonist – human M4 muscarinic receptor antagonists, primary screen, CHO cells, Fluo-8 calcium fluorescence. 360,000 tested, 0.73% active. CHO-hM4 cells, ACh EC80. inhibition, % at 3 µM;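 active = inhibition above its plate's cutoff, the mean inhibition of sample wells plus 3 SD, cut at about 27% in these data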
CHRM5 PAM – human M5 muscarinic receptor positive allosteric modulators, primary screen, CHO-K1 cells, Fluo-8 calcium fluorescence; CHO-K1 hM5, ACh EC20 PAM; 0% = ACh EC20, 100% = ACh EC100; activation, % at 3 µM; 360,000 tested, 0.3% active; AID 624038, 2012;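 active = activation above the run cutoff, the mean activation of all test compounds plus 3 SD, cut at about 18% in these data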
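Assay system – human M5 receptor in CHO-K1 cells · Read-out – % activation, ACh-normalized · Technique – Fluo-8 calcium fluorescence · Dosing – single-point, 3 µM nominal · Incubation – Fluo-8 loading 80 min at 37 °C plus 30 min room temperature · Repeats – singlicate, one well per test compound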
A number is an active result; i = inactive. This is a sample that favours compounds with a hit; in the whole collection about 1.8% have one here.

SMILES	CHRM4 agonist	CHRM5 agonist	CHRM5 antagonist	CHRM4 PAM	CHRM4 antagonist	CHRM5 PAM
O=C(N/N=C/c1cccc([N+](=O)[O-])c1)C1CC1c1ccccc1 (centres undefined)	i	i	i	i	i	i
CC(C)(CN1CCOCC1)NS(=O)(=O)c1ccccc1	i	i	i	i	i	i
CCN(CC)S(=O)(=O)c1ccc(N2CCOCC2)c(NC(=O)c2ccc(F)cc2)c1	i	i	i	i	i	i
O=C(COC(=O)C1CCC(=O)N1)Nc1ccccc1Br (centres undefined)	i	i	i	i	i	21
Cc1ccc(C(C)C)c(OCC(=O)NC(=S)Nc2ccccc2N2CCOCC2)c1	i	i	i	i	i	i
CCNc1ccc(Br)cc(C(=O)/C=C/c2c(Cl)cccc2Cl)c1=O	i	i	i	i	38	i
O=C(C[n+]1cc(-c2ccc(Cl)cc2)n2c1CCC2)Nc1nc(-c2ccccc2)cs1	i	i	i	i	i	i
S=C(Nc1ccccc1Cl)NC1CCN(Cc2ccccc2)CC1	i	i	i	i	i	i
CC(C)Cn1c(=O)c(C(=O)Nc2ccncc2)c(O)c2ccccc21	i	i	99.6	i	98.5	i
C=CCn1c(O)c(C2=c3ccccc3=NC2=O)c2ccccc21	i	i	i	i	49.8	i
COc1ccc2c(c1)OC[C@H]1[C@H]2N2C(=O)c3cc(C)ccc3NC(=O)[C@@]2(C)[C@H]1c1ccccc1	i	i	i	i	i	i
CC(C)N1CCN(Cc2cc(F)ccc2-n2cccn2)CC1CCO (centres undefined)	i	i	i	i	i	i
CN1CCN(C(=O)Nc2cccc(-c3ccccc3)c2)CC1	i	i	i	i	i	i
CC1CCC(C(C)C)C(OC(=O)C[n+]2cccc(C(N)=O)c2)C1 (centres undefined)	i	i	i	i	i	i
CC(=O)c1ccc(S(=O)(=O)NCCC(=O)OCC(=O)N(Cc2ccccc2)C(C)(C)C)cc1	i	i	i	i	i	i
O=C(/C=C/c1ccccc1)N1c2ccccc2Sc2ccc(C(F)(F)F)cc21	i	i	i	29	i	i
O=C(CCNC(=O)c1ccco1)Nc1ccccc1	i	i	i	15.7	i	i
Cc1cc(NC(=O)c2cccc([N+](=O)[O-])c2)no1	i	i	i	i	i	i
CC(=O)N1CCN(c2ccc(NCc3ccc(-c4cccc(Cl)c4)o3)cc2)CC1	i	i	i	i	i	i
COc1cc(/C=C2\SC(=Nc3ccccc3)NC2=O)cc(Cl)c1O	83.5	64.4	45.4	i	44.0	i
CCOC(=O)C1CCN(C(=O)Cn2nc(C)n3nc(-c4ccc(CC)cc4)cc3c2=O)CC1	i	i	i	i	i	i
CCCCc1nc2cc(C(=O)NCc3nccn3CC)ccc2o1	i	i	i	i	32	i
CN(C)CCC[C@@]1(c2ccc(F)cc2)OCc2cc(C#N)ccc21	i	i	i	i	30	i
COc1ccc(S(=O)(=O)NCc2ccncc2)cc1NC(=O)c1ccc(Cl)cc1	i	i	i	i	i	i
CCc1nnc(SCc2ccc(C(=O)OC)o2)n1N	i	i	i	i	i	19
SMILES	CHRM4 agonist	CHRM5 agonist	CHRM5 antagonist	CHRM4 PAM	CHRM4 antagonist	CHRM5 PAM
Cn1ccc(C(=O)OCC(=O)Nc2cccc(Cl)c2)n1	i	i	i	i	i	i
CCOC(=O)C1(CCc2ccccc2)CCN(C2Cc3ccccc3C2)CC1	i	i	40.5	i	i	i
CCOC(=O)c1[nH]c(C)c(CC(C)C)c1C	i	i	i	i	i	i
O=C(NCc1ccccc1)NC12CC3CC(CC(C3)C1)C2	i	i	i	i	i	20
c1ccc(CNc2nc(NCc3cccs3)nc3ccsc23)cc1	39.5	i	41.6	i	i	i
CC1(C)C(=O)OC(c2ccccc2)C(C)(C)C1=O (centres undefined)	i	i	31.5	i	i	i
Nc1[nH]c(C(=O)c2ccccc2)c(-c2ccccc2Br)c1C(=O)NCCc1ccc(Cl)cc1Cl	i	i	i	i	i	i
CCCCN(C(=O)CC1CCCC1)c1c(N)n(CC(C)C)c(=O)[nH]c1=O	i	i	i	i	i	i
NC(=O)[C@@H]1CCOc2c(I)cc([N+](=O)[O-])cc2C(=O)N[C@@H](CO)C(=O)NCC(=O)N1	i	i	i	i	i	21
CC(C)c1ccc(-c2nc(N3CCCC3)nc3n[nH]c(N)c23)cc1	i	i	i	i	i	54
Cc1ccc(C(=O)CCC(=O)Nc2ccccc2F)cc1	i	i	i	i	i	i
Cc1ccc2c(c1)NC(=O)[C@@]1(C)[C@@H](c3ccccc3)[C@H]3COc4ccccc4[C@@H]3N1C2=O	i	i	i	i	i	i
CCC(=O)N1CCc2cc(S(=O)(=O)CCC(=O)N3CCN(c4ccc(Cl)cc4)CC3)ccc21	i	i	28	i	i	i
COc1cc(Cl)c(C)cc1NC(=O)CCCn1c(=O)oc2ccccc21	i	i	i	30	i	i
Cc1oc2c(c(=O)c1C)C(=O)CC(c1ccccc1)C2 (centres undefined)	i	i	43	i	i	i
CN(C)S(=O)(=O)c1ccc(-c2csc(N/N=C/c3ccc(O)cc3)n2)cc1	i	i	i	i	29	i
O=C(c1cc(=O)[nH]c2ccccc12)N1CCN(S(=O)(=O)c2ccc(Cl)cc2)CC1	i	i	27	i	i	i
CCN(CC)CCCN(C(=O)c1ccc(F)cc1)c1nc(-c2ccc(OC)cc2)cs1	i	i	i	59	46	i
O=C(NCC1CCCO1)c1onc(CSc2ccc(F)c(F)c2)c1C(=O)O (centres undefined)	i	i	i	i	i	i
CCc1nc2ccc(C(=O)NCc3ccc4c(c3)OCO4)cn2c1N(C)Cc1cccs1	i	i	i	i	i	i

Bioassay records deposited in PubChem BioAssay by The Scripps Research Institute Molecular Screening Center.
